Laboratory results as given in PMC5494147 (Bioorganic & medicinal chemistry, 2017).

Assays:
[1] = target: T1, HDAC8 (Homo sapiens, UniProt Q9BY41); details: compared with HDACs 1–3; ref [5]–[6], [6c]; cited from earlier work
T1 sequence (Q9BY41 1-377): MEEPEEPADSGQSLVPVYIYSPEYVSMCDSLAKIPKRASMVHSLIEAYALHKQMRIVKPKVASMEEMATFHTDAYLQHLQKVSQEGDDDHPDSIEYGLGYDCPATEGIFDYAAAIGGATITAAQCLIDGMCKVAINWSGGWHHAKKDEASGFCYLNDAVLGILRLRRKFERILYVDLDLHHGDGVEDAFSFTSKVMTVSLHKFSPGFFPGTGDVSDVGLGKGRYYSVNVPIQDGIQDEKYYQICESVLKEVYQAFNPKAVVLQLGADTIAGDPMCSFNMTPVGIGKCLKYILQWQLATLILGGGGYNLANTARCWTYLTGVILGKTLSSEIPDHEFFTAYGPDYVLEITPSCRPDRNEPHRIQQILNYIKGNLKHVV

[2] = target: T2, HDAC10 (Homo sapiens, UniProt Q969S8); details: among class II isoforms; ref [5]–[6], [6c]; cited from earlier work
T2 sequence (Q969S8 1-669): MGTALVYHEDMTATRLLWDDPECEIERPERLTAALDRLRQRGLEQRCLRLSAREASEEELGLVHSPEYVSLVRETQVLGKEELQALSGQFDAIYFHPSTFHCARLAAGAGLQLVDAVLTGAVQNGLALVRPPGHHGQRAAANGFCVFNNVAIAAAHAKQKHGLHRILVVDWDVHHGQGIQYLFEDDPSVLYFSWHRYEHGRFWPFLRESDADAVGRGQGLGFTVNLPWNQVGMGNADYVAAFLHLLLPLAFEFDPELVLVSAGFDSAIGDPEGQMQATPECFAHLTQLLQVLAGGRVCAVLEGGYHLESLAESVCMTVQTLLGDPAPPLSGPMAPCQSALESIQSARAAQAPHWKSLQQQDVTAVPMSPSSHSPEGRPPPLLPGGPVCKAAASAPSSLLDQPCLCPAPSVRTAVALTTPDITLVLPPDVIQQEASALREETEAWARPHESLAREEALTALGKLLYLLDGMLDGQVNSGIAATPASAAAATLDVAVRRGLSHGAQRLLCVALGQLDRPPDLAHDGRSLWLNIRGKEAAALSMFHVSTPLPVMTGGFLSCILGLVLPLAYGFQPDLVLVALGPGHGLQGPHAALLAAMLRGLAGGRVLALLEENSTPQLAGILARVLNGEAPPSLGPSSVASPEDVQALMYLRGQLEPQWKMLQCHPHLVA

[3] = system: HDAC11; details: ref [5]–[6], [6c]; cited from earlier work
[4] = system: histone H3 (Lys9/14) acetylation in HCT116 cells; test: Immunoblot analysis of histone hyperacetylation; format: cell-based; details: HCT116, 8 h post-treatment
In short: (§1)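 Cells grown in DMEM with 10% FBS at 37 °C, 5% CO2; 4 × 10^5 cells seeded and incubated overnight. Treated 8 h with test compound at 0–10 μM final or 1% EtOH vehicle. Whole-cell lysates normalised by BCA; equal protein run on SDS-PAGE, transferred to PVDF, probed with anti-acetyl histone H3 antibody and β-actin, chemiluminescent detection.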

[5] = system: histone H3 (Lys9/14) acetylation in MDA-MB-231 cells; test: Immunoblot analysis of histone hyperacetylation; format: cell-based; details: MDA-MB-231, 8 h post-treatment
In short: as §1

[6] = target: T3, HDAC6 (Homo sapiens, UniProt Q9UBN7); details: relative to the strongly inhibited isoforms; ref [5]–[6], [6c]; cited from earlier work
T3 sequence (Q9UBN7 1-1215): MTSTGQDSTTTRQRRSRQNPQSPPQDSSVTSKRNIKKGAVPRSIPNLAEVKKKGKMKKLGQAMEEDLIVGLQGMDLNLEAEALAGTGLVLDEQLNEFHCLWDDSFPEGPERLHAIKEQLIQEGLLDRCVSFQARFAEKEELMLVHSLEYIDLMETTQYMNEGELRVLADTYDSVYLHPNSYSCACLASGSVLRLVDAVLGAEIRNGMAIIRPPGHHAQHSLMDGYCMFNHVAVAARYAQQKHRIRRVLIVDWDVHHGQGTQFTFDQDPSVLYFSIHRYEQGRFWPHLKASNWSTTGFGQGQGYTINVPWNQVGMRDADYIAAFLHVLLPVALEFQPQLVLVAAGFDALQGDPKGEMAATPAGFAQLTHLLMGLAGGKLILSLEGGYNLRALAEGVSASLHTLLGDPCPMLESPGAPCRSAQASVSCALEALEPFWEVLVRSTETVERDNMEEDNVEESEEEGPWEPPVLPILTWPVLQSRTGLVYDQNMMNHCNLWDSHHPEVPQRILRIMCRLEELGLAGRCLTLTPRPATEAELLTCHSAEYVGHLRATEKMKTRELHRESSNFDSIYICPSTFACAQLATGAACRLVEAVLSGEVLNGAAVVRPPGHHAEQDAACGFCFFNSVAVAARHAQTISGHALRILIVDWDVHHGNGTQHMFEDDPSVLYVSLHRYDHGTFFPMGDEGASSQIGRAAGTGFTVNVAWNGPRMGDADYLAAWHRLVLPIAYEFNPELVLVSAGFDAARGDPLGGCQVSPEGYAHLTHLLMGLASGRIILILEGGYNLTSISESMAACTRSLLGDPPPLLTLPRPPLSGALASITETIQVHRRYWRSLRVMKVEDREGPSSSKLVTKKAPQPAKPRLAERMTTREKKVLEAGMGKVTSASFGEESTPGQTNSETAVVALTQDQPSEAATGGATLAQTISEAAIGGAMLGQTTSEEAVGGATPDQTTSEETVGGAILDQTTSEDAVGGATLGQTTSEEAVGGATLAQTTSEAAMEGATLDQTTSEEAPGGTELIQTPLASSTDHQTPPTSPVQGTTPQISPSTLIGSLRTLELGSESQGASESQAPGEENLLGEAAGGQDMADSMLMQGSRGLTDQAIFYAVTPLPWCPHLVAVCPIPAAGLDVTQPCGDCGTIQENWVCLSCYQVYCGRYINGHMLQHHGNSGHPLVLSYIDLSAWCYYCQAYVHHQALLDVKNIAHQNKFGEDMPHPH

[7] = target: T4, HDAC isoform 7 (Homo sapiens, UniProt Q8WUI4); test: HDAC enzyme inhibitory assay; format: biochemical; details: up to concentrations of 10 μM
T4 sequence (Q8WUI4 1-952): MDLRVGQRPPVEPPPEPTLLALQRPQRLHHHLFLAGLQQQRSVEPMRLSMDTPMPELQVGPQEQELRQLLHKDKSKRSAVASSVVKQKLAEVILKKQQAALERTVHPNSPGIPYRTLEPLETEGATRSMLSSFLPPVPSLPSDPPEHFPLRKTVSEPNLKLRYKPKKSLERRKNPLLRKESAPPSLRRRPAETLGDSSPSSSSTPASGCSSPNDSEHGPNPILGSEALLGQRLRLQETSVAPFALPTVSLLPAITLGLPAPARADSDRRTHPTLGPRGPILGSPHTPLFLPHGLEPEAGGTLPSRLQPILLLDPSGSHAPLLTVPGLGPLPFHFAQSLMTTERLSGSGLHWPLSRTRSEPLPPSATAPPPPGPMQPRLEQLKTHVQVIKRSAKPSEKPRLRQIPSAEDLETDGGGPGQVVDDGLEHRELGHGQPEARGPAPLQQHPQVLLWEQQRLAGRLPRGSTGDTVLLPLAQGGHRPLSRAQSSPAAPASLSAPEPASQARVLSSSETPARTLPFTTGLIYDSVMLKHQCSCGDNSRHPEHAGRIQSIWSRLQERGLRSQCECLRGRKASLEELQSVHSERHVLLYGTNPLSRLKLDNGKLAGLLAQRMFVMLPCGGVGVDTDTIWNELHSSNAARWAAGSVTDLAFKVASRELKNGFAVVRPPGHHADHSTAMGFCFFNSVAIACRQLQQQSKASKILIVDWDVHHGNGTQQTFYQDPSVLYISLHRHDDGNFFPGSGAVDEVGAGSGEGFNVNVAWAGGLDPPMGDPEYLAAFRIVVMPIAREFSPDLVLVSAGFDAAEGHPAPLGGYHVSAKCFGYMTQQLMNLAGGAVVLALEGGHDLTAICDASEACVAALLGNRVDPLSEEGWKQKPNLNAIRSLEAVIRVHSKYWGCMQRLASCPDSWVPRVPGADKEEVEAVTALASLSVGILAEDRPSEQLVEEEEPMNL

[8] = target: T5, HDAC isoform 11 (Homo sapiens, UniProt Q96DB2); test: HDAC enzyme inhibitory assay; format: biochemical; details: up to concentrations of 10 μM
T5 sequence (Q96DB2 1-347): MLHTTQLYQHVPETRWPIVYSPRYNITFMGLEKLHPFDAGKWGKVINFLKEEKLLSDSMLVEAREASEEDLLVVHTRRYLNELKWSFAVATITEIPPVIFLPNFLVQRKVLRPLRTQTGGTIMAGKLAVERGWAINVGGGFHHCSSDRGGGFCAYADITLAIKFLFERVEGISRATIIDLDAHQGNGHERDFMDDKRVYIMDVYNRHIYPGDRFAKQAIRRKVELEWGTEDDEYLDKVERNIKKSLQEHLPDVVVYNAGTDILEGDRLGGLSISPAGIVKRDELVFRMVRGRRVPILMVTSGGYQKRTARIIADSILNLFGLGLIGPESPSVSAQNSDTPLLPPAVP

[9] = target: HDAC isoform 9 (Homo sapiens, UniProt Q9UKV0); test: HDAC enzyme inhibitory assay; format: biochemical; details: up to concentrations of 10 μM
[10] = target: HDAC isoform 4 (Homo sapiens, UniProt P56524); test: HDAC enzyme inhibitory assay; format: biochemical; details: up to concentrations of 10 μM
[11] = system: sirtuins; test: HDAC enzyme inhibitory assay; format: biochemical; details: up to concentrations of 10 μM

Chain of HDAC isoform 9 (Q9UKV0 whole entry, canonical isoform): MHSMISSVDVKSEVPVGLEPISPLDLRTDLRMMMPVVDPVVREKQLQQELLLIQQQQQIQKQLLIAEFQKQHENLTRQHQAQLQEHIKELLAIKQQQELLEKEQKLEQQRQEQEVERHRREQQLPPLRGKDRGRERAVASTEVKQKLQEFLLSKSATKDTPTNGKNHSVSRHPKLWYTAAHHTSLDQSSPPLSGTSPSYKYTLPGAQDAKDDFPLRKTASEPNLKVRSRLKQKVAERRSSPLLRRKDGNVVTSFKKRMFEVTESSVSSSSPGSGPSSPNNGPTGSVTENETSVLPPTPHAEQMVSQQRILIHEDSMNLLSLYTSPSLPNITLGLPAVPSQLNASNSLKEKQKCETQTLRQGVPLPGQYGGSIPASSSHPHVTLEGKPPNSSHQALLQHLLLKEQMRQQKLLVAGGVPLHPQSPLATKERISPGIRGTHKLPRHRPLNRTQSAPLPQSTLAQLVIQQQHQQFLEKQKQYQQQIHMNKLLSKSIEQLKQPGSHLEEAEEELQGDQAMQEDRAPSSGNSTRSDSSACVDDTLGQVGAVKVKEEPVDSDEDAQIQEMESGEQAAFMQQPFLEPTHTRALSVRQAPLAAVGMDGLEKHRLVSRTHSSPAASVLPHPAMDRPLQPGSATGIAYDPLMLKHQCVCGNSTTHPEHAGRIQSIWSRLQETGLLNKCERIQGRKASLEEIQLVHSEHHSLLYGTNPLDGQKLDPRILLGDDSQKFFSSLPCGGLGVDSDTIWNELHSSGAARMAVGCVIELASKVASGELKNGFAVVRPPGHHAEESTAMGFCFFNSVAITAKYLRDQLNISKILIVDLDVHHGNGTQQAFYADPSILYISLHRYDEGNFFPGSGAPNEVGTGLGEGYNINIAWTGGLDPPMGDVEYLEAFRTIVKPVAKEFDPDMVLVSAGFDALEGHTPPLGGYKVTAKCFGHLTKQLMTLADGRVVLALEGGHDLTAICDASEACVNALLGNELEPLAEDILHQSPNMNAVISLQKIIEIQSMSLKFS
Chain of HDAC isoform 4 (P56524 whole entry, canonical isoform): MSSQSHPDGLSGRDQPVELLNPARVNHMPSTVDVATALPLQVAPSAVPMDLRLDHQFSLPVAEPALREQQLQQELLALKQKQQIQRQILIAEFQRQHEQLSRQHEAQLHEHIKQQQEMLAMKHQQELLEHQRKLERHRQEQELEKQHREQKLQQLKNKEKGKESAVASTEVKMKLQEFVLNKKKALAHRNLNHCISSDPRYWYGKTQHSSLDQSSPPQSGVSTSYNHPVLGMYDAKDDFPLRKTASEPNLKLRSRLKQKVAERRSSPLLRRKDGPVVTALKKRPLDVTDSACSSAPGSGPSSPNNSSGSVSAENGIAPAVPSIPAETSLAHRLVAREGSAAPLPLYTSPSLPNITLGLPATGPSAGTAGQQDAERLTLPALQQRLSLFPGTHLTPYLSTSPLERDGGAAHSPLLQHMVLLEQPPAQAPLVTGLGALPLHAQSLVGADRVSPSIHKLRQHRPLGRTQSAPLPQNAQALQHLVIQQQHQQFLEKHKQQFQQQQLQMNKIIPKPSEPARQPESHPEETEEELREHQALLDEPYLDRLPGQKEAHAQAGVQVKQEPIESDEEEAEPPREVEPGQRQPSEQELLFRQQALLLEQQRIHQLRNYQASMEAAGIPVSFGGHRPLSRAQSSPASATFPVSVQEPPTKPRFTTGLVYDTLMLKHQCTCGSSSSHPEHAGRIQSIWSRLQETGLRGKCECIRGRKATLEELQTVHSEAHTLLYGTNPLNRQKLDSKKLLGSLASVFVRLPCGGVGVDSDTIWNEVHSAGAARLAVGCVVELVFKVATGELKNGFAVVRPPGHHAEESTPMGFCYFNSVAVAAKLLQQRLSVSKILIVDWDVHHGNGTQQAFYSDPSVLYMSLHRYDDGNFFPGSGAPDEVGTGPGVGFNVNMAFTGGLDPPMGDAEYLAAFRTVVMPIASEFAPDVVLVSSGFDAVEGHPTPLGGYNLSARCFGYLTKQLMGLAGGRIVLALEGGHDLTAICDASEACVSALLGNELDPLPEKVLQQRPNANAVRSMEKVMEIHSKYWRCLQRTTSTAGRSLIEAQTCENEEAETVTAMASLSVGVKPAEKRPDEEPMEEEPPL

CCCCCCCC(=O)SCC/C=C/[C@@H]1CC(=O)NCc2nc(cs2)C2=N[C@@](C)(CS2)C(=O)N[C@@H](C(C)C)C(=O)O1 [compound 5, largazole]
HDAC8 inhibition [1]: inhibited to a much lesser extent
HDAC10 activity in vitro [2]: severely compromised
HDAC11 inhibition [3]: strongly inhibited
histone H3 (Lys9/14) hyperacetylation [4]: dose-dependent increase
histone H3 (Lys9/14) hyperacetylation [5]: dose-dependent increase
potency in vitro against HDAC6 [6]: two orders of magnitude lower potency

CC(C)[C@@H]1NC(=O)[C@]2(C)CSC(=N2)c2csc(n2)CNC(=O)C[C@@H](/C=C/CCC(=O)NO)OC1=O [compound 7]
histone H3 (Lys9/14) hyperacetylation [4]: dose-dependent increase
histone H3 (Lys9/14) hyperacetylation [5]: dose-dependent increase

CC(C)[C@@H]1NC(=O)[C@]2(C)CSC(=N2)c2csc(n2)CNC(=O)C[C@@H](/C=C/CCSCCS)OC1=O [compound 8]
histone H3 (Lys9/14) hyperacetylation [4]: dose-dependent increase
histone H3 (Lys9/14) hyperacetylation [5]: dose-dependent increase

CC(C)[C@@H]1NC(=O)[C@]2(C)CSC(=N2)c2csc(n2)CNC(=O)C[C@@H](/C=C/CCS)OC1=O [compound 6, largazole thiol]
inhibitory activity against isoform 7 [7]: None of the compounds tested, including largazole thiol 6, showed any inhibitory activity
inhibitory activity against isoform 11 [8]: None of the compounds tested, including largazole thiol 6, showed any inhibitory activity
inhibitory activity against isoform 9 [9]: None of the compounds tested, including largazole thiol 6, showed any inhibitory activity
inhibitory activity against isoform 4 [10]: None of the compounds tested, including largazole thiol 6, showed any inhibitory activity
inhibitory activity against sirtuins [11]: None of the compounds tested, including largazole thiol 6, showed any inhibitory activity
